Results as given in ChEMBL document CHEMBL4811308, “Design, synthesis and broad spectrum antibreast cancer activity of diarylindoles via induction of apoptosis in aggressive breast cancer cells” (Bioorg Med Chem, 2021).
The source made the active and inactive calls. The rule behind the calls is not given here.

What was measured:
[1] = system: MCF7; assay: Cytotoxicity against human MCF7 cells assessed as reduction in cell viability incubated for 24 hrs by MTT assay; assay type: functional, cell-based; conditions: MCF7, 24 h
How it was run: (§1)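 MTT viability: cells seeded at 1 × 10^4/well, grown 24 h, then exposed to a concentration range of compound for 24 h. MTT (5 mg/mL stock) added for 3 h, formazan dissolved in DMSO, absorbance read at 540 nm.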

[2] = system: MDA-MB-231; assay: Cytotoxicity against human MDA-MB-231 cells assessed as reduction in cell viability incubated for 24 hrs by MTT assay; assay type: functional, cell-based; conditions: MDA-MB-231, 24 h; how it was run: as §1
[3] = system: MDA-MB-231; assay: Induction of cell cycle arrest in human MDA-MB-231 cells assessed as accumulation at S phase at 2 uM incubated for 24 hrs by PI staining based flow cytometry analysis (reference value: 40.37 to 57.89 %); assay type: functional
[4] = system: MDA-MB-231; assay: Induction of cell cycle arrest in human MDA-MB-231 cells assessed as accumulation at G2/M phase at 4 uM incubated for 24 hrs by PI staining based flow cytometry analysis (reference value: 4.35 to 19.56 %); assay type: functional
[5] = system: MDA-MB-231; assay: Induction of cell cycle arrest in human MDA-MB-231 cells assessed as accumulation at S phase at 6 uM incubated for 24 hrs by PI staining based flow cytometry analysis (reference value: 40.37 to 57.89 %); assay type: functional
[6] = system: MDA-MB-231; assay: Induction of apoptosis in human MDA-MB-231 cells assessed as viable cells at 2 uM incubated for 24 hrs by annexin-V-FITC and PI staining based flow cytometry analysis (reference value: 95.27 to 97.16 %); assay type: functional; conditions: read-out: Activity
[7] = system: MDA-MB-231; assay: Induction of apoptosis in human MDA-MB-231 cells assessed as late apoptotic cells at 2 uM incubated for 24 hrs by annexin-V-FITC and PI staining based flow cytometry analysis (reference value: 0.28 to 0.84 %); assay type: functional
[8] = system: MDA-MB-231; assay: Induction of apoptosis in human MDA-MB-231 cells assessed as early apoptotic cells at 4 uM incubated for 24 hrs by annexin-V-FITC and PI staining based flow cytometry analysis (reference value: 0.28 to 4.68 %); assay type: functional
How it was run: (§2)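 MDA-MB-231 cells (1 × 10^6) grown 24 h in six-well plates, then treated for 24 h. Cells trypsinized, PBS-washed and stained with Annexin V-FITC/PI in binding buffer for 10 min in the dark at room temperature. Early/late apoptotic fractions quantified by flow cytometry.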

[9] = system: MDA-MB-231; assay: Induction of apoptosis in human MDA-MB-231 cells assessed as late apoptotic cells at 4 uM incubated for 24 hrs by annexin-V-FITC and PI staining based flow cytometry analysis (reference value: 0.28 to 0.84 %); assay type: functional
[10] = system: MDA-MB-231; assay: Induction of apoptosis in human MDA-MB-231 cells assessed as viable cells at 6 uM incubated for 24 hrs by annexin-V-FITC and PI staining based flow cytometry analysis (reference value: 95.27 to 97.16 %); assay type: functional; conditions: read-out: Activity
[11] = system: MDA-MB-231; assay: Induction of apoptosis in human MDA-MB-231 cells assessed as early apoptotic cells at 6 uM incubated for 24 hrs by annexin-V-FITC and PI staining based flow cytometry analysis (reference value: 0.28 to 4.68 %); assay type: functional; how it was run: as §2
[12] = system: MDA-MB-231; assay: Induction of apoptosis in human MDA-MB-231 cells incubated for 24 hrs by annexin-V-FITC and PI staining based flow cytometry analysis; assay type: functional, cell-based; conditions: dose 2-6 µM
[13] = system: MDA-MB-231; assay: Induction of mitochondrial membrane depolarization in human MDA-MB-231 cells at 2 to 6 uM incubated for 24 hrs by JC-1 staining based flow cytometry analysis; assay type: functional, cell-based; conditions: dose 2-6 µM
How it was run: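 Mitochondrial potential measured in MDA-MB-231 cells (1 × 10^6) seeded in six-well plates for 24 h and treated 24 h. Trypsinized cells PBS-washed and stained with 5 µg/ml JC-1 for 30 min in dark at room temperature. Resuspended in PBS and read by flow cytometry as red aggregate versus monomer fluorescence.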

[14] = system: MDA-MB-231; assay: Cytotoxicity against human MDA-MB-231 cells assessed as reduction in cell viability at 2 to 6 uM incubated for 24 hrs in presence of NAC by MTT assay; assay type: functional, cell-based; conditions: dose 2-6 µM
How it was run: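 MDA-MB-231 cells pretreated 2 h with 10 mM N-acetylcysteine, then exposed to compound for 24 h. Viability by MTT (3 h), formazan in DMSO, absorbance at 540 nm. Three independent experiments, mean ± S.E.M.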

[15] = target: T1, Estrogen receptor (Homo sapiens) (UniProt P03372); assay: Transactivation of ERalpha (unknown origin) transfected in human MDA-MB-231 cells at 1 uM by dual luciferase receptor assay; assay type: cell-based
T1 sequence (whole entry): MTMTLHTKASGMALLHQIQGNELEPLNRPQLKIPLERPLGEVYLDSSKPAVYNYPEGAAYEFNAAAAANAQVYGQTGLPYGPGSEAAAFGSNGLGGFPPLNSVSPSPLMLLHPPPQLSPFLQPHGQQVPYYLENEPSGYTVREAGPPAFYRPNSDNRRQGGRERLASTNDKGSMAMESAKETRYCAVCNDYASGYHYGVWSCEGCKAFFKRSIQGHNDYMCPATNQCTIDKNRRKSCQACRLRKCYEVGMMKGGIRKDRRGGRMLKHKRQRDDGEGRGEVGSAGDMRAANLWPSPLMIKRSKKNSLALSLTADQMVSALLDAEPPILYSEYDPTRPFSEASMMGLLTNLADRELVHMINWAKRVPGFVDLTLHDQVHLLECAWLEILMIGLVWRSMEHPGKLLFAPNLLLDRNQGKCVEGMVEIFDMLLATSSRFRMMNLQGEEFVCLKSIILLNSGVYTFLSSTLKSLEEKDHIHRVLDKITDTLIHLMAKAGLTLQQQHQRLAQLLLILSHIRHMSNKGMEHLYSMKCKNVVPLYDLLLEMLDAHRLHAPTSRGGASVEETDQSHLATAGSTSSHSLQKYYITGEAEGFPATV
How it was run: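 MDA-MB-231 cells grown to 80-90% confluency, transfected with 500 ng of ERα (pSG5 mERα) or ERβ (pSG5-hERβ) expression vector plus pRL-SV40 Renilla for normalization, then reseeded. Cells incubated with E2 (100 nM), compound at 1 µM, or tamoxifen at 1 µM. Dual luciferase readout reported as percent normalized RLU, triplicate experiments with three replicates each.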

[16] = target: Tubulin (Homo sapiens) (UniProt P68371+Q9H4B7+P0DPH7+P68366+Q13509+Q71U36+P04350+Q3ZCM7+P07437+P68363+Q9BQE3+Q6PEY2+Q13885+Q9BVA1+Q9BUF5); assay: Induction of tubulin polymerization (unknown origin) at 10 uM incubated for 1 hr by spectrometric analysis; assay type: protein-complex assay
[17] = system: 4T1; assay: Antitumor activity against mouse 4T1 cells […] in BALB/c mouse assessed as reduction in tumor growth at 10 to 20 mg/kg, po administered for 21 days and measured on day 21 relative to control; assay type: functional, organism-based; conditions: dose 10-20 mg/kg, time 21.0 day
How it was run: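 Orthotopic syngeneic model: 4T1 cells (7 × 10^5) injected into the mammary fat pad of six-week-old female Balb/c mice; randomized once tumors were measurable (1 week). Compounds in ethanol diluted in PBS, 10 or 20 mg/kg oral gavage daily for 21 days; vehicle controls. Tumor size measured twice weekly; volume = (LW²) × 0.5.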

In the case of `COc1ccc2c(c1)c(Cc1ccc(OCCN3CCCCC3)cc1)c(-c1cc(OC)c(OC)c(OC)c1)n2Cc1ccc(OCCN2CCCCC2)cc1`, the IC50 [1] is reported as 6.48 µM, the IC50 [2] is reported as 2.42 µM and the Activity [3] is reported as 34.3%. The Activity [4] was 15.43%, the Activity [5] was 29.41% and the viability at 2 µM [6] was 81.5%. The Activity [7] was 4.26%, the Activity [8] was 16.02% and the Activity [9] was 26.25%. The viability at 6 µM [10] was 44.6%, the Activity [11] was 17.19% and the Activity [12] was “Dose-Dependent Effect”. For the same compound, the Activity [13] was “Active”, the Activity [14] was “inactive” and the Activity [15] was “inactive”. For the same compound, the Activity [16] was “Active” and the Activity [17] was “Active”.
`CCN(CC)CCOc1ccc(Cc2c(-c3cc(OC)c(OC)c(OC)c3)n(Cc3ccc(OCCN(CC)CC)cc3)c3ccc(OC)cc23)cc1` was tested, and the IC50 [1] was 6.36 µM, the IC50 [2] was 2.34 µM and the Activity [3] was 38.21%. It also gave an Activity [4] of 8.09%, an Activity [5] of 36.56% and a viability at 2 µM [6] of 88.2%. It also gave an Activity [7] of 2.94%, an Activity [8] of 4.19% and an Activity [9] of 14.66%. For the same compound, the viability at 6 µM [10] was 69.7%, the Activity [11] was 14.01% and the Activity [12] was “Dose-Dependent Effect”. For the same compound, the Activity [13] was “Active”, the Activity [14] was “inactive” and the Activity [15] was “inactive”. For the same compound, the Activity [16] was “Active” and the Activity [17] was “Active”.
`COc1ccc2c(c1)c(Cc1ccc(OCCN(C)C)cc1)c(-c1cc(OC)c(OC)c(OC)c1)n2Cc1ccc(OCCN(C)C)cc1` gave an IC50 [1] of 4.48 µM, an IC50 [2] of 3.78 µM and an Activity [3] of 38.78%. For the same compound, the Activity [4] was 0.22%, the Activity [5] was 35.63% and the viability at 2 µM [6] was 80.7%. It also gave an Activity [7] of 5.32%, an Activity [8] of 18.17% and an Activity [9] of 20.05%. For the same compound, the viability at 6 µM [10] was 36.2%, the Activity [11] was 39.6% and the Activity [12] was “Dose-Dependent Effect”. The Activity [13] was “Active”, the Activity [14] was “inactive” and the Activity [15] was “inactive”. The Activity [16] was “Active” and the Activity [17] was “Active”.
In the case of `COc1ccc2c(c1)c(Cc1ccc(OC(C)CN(C)C)cc1)c(-c1cc(OC)c(OC)c(OC)c1)n2Cc1ccc(OC(C)CN(C)C)cc1` (stereo not drawn), the IC50 [1] is reported as 7.06 µM, the IC50 [2] is reported as 3.88 µM and the Activity [3] is reported as 40.83%. For the same compound, the Activity [4] was 9.55%, the Activity [5] was 42.27% and the viability at 2 µM [6] was 72.5%. It also gave an Activity [7] of 3.43%, an Activity [8] of 28.04% and an Activity [9] of 15.18%. For the same compound, the viability at 6 µM [10] was 45.8%, the Activity [11] was 20.52% and the Activity [12] was “Dose-Dependent Effect”. The Activity [13] was “Active”, the Activity [14] was “inactive” and the Activity [15] was “inactive”. The Activity [16] was “Active” and the Activity [17] was “Active”.
